Assay: Cytotoxicity against human HepG2 cells assessed as reduction in cell viability measured after 48 hrs by MTT assay
Type: functional, cell-based
Settings: HepG2, 48 h
How it was run: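 HepG2 cells grown in DMEM with 10% FBS, penicillin/streptomycin, 5% CO2, 37 °C; seeded at 5 × 10^4 cells/mL, attached 12 h. Compounds in DMSO at 1, 5, 10, 25 μM for 48 h; docetaxel positive control. MTT added for 4 h, formazan dissolved in DMSO, absorbance 550 nm. Viability relative to control wells; IC50 with 95% CI by log-concentration regression; three independent replicates.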

SMILES | IC50
C=C(C)[C@@H]1CC[C@]2(C(=O)O)CC[C@]3(C)[C@H](CC[C@@H]4[C@@]5(C)C[C@@H](OC(=O)/C=C/c6ccc(O)cc6)[C@H](O)C(C)(C)[C@@H]5CC[C@]43C)[C@@H]12 | 2 µM
C=C(C)[C@@H]1CC[C@]2(C(=O)O)CC[C@]3(C)[C@H](CC[C@@H]4[C@@]5(C)[C@@H](C(=O)OC)[C@H](OC(=O)c6ccc(O)c(OC)c6)C(C)(C)[C@@H]5CC[C@]43C)[C@@H]12 | 1.9 µM
C=C(C)[C@@H]1CC[C@]2(C(=O)O)CC[C@]3(C)[C@H](CC[C@@H]4[C@@]5(C)[C@@H](C(=O)O)[C@H](OC(=O)c6ccc(O)c(OC)c6)C(C)(C)[C@@H]5CC[C@]43C)[C@@H]12 | > 10 µM
C=C(C)[C@@H]1CC[C@]2(C(=O)O)CC[C@]3(C)[C@H](CC[C@@H]4[C@@]5(C)C[C@@H](OC(=O)c6ccc(O)cc6)[C@H](O)C(C)(C)[C@@H]5CC[C@]43C)[C@@H]12 | 2.9 µM
C=C(C)[C@@H]1CC[C@]2(C(=O)O)CC[C@]3(C)[C@H](CC[C@@H]4[C@@]5(C)C[C@@H](OC(=O)/C=C\c6ccc(O)cc6)[C@H](O)C(C)(C)[C@@H]5CC[C@]43C)[C@@H]12 | 2.1 µM
C=C(C)[C@@H]1CC[C@]2(C(=O)O)CC[C@]3(C)[C@H](CC[C@@H]4[C@@]5(C)[C@@H](C(=O)OC)[C@H](OC(=O)c6ccc(O)c(O)c6)C(C)(C)[C@@H]5CC[C@]43C)[C@@H]12 | 2.8 µM
C=C(C)[C@@H]1CC[C@]2(C(=O)O)CC[C@]3(C)[C@H](CC[C@@H]4[C@@]5(C)[C@H](C(=O)O)[C@H](OC(=O)c6ccc(O)c(OC)c6)C(C)(C)[C@@H]5CC[C@]43C)[C@@H]12 | 3.9 µM
C=C(C)[C@@H]1CC[C@]2(C(=O)O)CC[C@]3(C)[C@H](CC[C@@H]4[C@@]5(C)[C@H](C(=O)O)[C@H](OC(=O)c6ccc(O)cc6)C(C)(C)[C@@H]5CC[C@]43C)[C@@H]12 | > 10 µM
C=C(C)[C@@H]1CC[C@]2(C(=O)O)CC[C@]3(C)[C@H](CC[C@@H]4[C@@]5(C)C[C@@H](OC(=O)c6ccccc6)[C@H](O)C(C)(C)[C@@H]5CC[C@]43C)[C@@H]12 | > 10 µM
C=C(C)[C@@H]1CC=C2CC[C@]3(C(=O)O)[C@H](CC[C@@H]4[C@@]5(C)C=C[C@](C)(CO)[C@@H]5CC[C@]43C)[C@H]21 | 4.9 µM
C=C(C)[C@@H]1CC[C@]2(C(=O)O)CC[C@]3(C)[C@H](CC[C@@H]4[C@@]5(C)[C@H](C(=O)OC)[C@H](O)C(C)(C)[C@@H]5CC[C@]43C)[C@@H]12 | > 10 µM
C=C(C)[C@@H]1CC[C@]2(C(=O)O)CC[C@]3(C)[C@H](CC[C@@H]4[C@@]5(C)[C@@H](C(=O)O)[C@H](O)[C@](C)(CO)[C@@H]5CC[C@]43C)[C@@H]12 | > 10 µM
C=C(C)[C@@H]1CC[C@]2(C(=O)O)CC[C@]3(C(=O)O)[C@H](CC[C@@H]4[C@@]5(C)[C@@H](C(=O)OC)CC(C)(C)[C@@H]5CC[C@]43C)[C@@H]12 | > 10 µM
C=C(C)[C@@]12CC[C@@]3(CC[C@]4(C(=O)O)[C@H](CC[C@@H]5[C@@]6(C)[C@@H](C(=O)O)CC(C)(C)[C@@H]6CC[C@]54C)[C@H]31)C(=O)O2 | > 10 µM
C=C(C)[C@@H]1CC[C@]2(C(=O)O)CC[C@]3(C)[C@H](CC[C@@H]4[C@@]5(C)[C@@H](C(=O)O)[C@H](OC(=O)c6ccc(O)cc6)C(C)(C)[C@@H]5CC[C@]43C)[C@@H]12 | > 10 µM
C=C(C)[C@@H]1CC[C@]2(C(=O)O)CC[C@]3(C)[C@H](CC[C@@H]4[C@@]5(C)[C@@H](C(=O)O)[C@H](OC(=O)c6ccc(O)c(O)c6)C(C)(C)[C@@H]5CC[C@]43C)[C@@H]12 | > 10 µM
C=C(C)[C@@H]1CC[C@]2(C(=O)O)CC[C@]3(C)[C@H](CC[C@@H]4[C@@]5(C)C(C=O)=CC(C)(C)[C@@H]5CC[C@]43C)[C@@H]12 | 2 µM
C=C(C)[C@@H]1CC[C@]2(C(=O)O)CC[C@]3(C(=O)O)[C@H](CC[C@@H]4[C@@]5(C)[C@@H](C(=O)OC)[C@H](O)C(C)(C)[C@@H]5CC[C@]43C)[C@@H]12 | > 10 µM
C=C(C)[C@@H]1CC[C@]2(C(=O)O)CC[C@]3(C)[C@H](CC[C@@H]4[C@@]5(C)C[C@@H](OC(=O)c6ccc(O)c(O)c6)[C@H](O)C(C)(C)[C@@H]5CC[C@]43C)[C@@H]12 | > 10 µM
C=C(C)[C@@H]1CC[C@]2(C(=O)O)CC[C@]3(C(=O)O)[C@H](CC[C@@H]4[C@@]5(C)[C@@H](C(=O)O)CC(C)(C)[C@@H]5CC[C@]43C)[C@@H]12 | > 10 µM
C=C(C)[C@@H]1CC[C@]2(C(=O)O)CC[C@]3(C)[C@H](CC[C@@H]4[C@@]5(C)C[C@@H](O)[C@H](O)C(C)(C)[C@@H]5CC[C@]43C)[C@@H]12 [ALPHITOLIC ACID] | > 10 µM
C=C(C)[C@@H]1CC[C@]2(C(=O)O)CC[C@]3(C)[C@H](CC[C@@H]4[C@@]5(C)CC[C@H](O)C(C)(C)[C@@H]5CC[C@]43C)[C@@H]12 [BETULINIC ACID] | 5.9 µM
C=C(C)[C@@H]1CC[C@]2(C(=O)O)CC[C@]3(C)[C@H](CC[C@@H]4[C@@]5(C)[C@@H](C(=O)O)[C@H](O)C(C)(C)[C@@H]5CC[C@]43C)[C@@H]12 [CEANOTHIC ACID] | > 10 µM
CC(=O)O[C@@]12CO[C@@H]1C[C@H](O)[C@@]1(C)C(=O)[C@H](O)C3=C(C)[C@@H](OC(=O)[C@H](O)[C@@H](NC(=O)OC(C)(C)C)c4ccccc4)C[C@@](O)([C@@H](OC(=O)c4ccccc4)[C@H]21)C3(C)C [DOCETAXEL ANHYDROUS] | 8.3 µM
C=C(C)[C@@H]1CC[C@]2(C(=O)O)CC[C@]3(C)[C@H](CC[C@@H]4[C@@]5(C)[C@H](C(=O)O)[C@H](O)C(C)(C)[C@@H]5CC[C@]43C)[C@@H]12 [EPICEANOTHIC ACID] | > 10 µM

— ChEMBL document CHEMBL3867457, “Cytotoxic Ceanothane- and Lupane-Type Triterpenoids from the Roots of Ziziphus jujuba” (J Nat Prod, 2016)
